Values after ≈ are worked out from the molar mass of the structure shown.
Columns and labels:
[1] = system: Mycobacterium tuberculosis; test: Antitubercular activity against Mycobacterium tuberculosis H37Rv after 7 days by Resazurin microtiter assay; assay type: functional; conditions: 168 h
Method in brief: (§1)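 M. tuberculosis H37Rv suspension seeded at 10^5 cells per well in Middlebrook 7H9 broth. Compounds serially diluted directly on the plate; control got equivalent DMSO. Incubated 37 °C for 7 days, then 0.02% fresh resazurin added and incubated a further 48 h. MIC read visually as the lowest concentration giving complete inhibition (no blue-to-pink change).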

[2] = system: Mycobacterium tuberculosis; test: Antitubercular activity against Mycobacterium tuberculosis; assay type: functional; method in brief: as §1

Row | SMILES | MIC [1] [µg/mL] | MIC [2] [µg/mL]
1 | Cc1ccc2nc(NN)sc2c1 | 222 (≈ 1240 µM) | 
2 | NNc1nc2ccc(Cl)cc2s1 | 233 (≈ 1170 µM) | 
3 | NNc1nc2ccccc2s1 | 288 (≈ 1740 µM) | 
4 | O=Cc1ccc(Oc2ccccc2)cc1 | 133 (≈ 670 µM) | 
5 | O=Cc1ccc(Oc2ccccc2Cl)cc1 | 123 (≈ 531 µM) | 
6 | O=Cc1ccc(Oc2ccc(Cl)cc2)cc1 | 117 (≈ 504 µM) | 
7 | C(=N/Nc1nc2ccccc2s1)/c1ccc(Oc2ccccc2)cc1 | 12.7 (≈ 36.7 µM) | 
8 | Clc1ccccc1Oc1ccc(/C=N\Nc2nc3ccccc3s2)cc1 | 6 (≈ 15.8 µM) | 
9 | Clc1ccc(Oc2ccc(/C=N\Nc3nc4ccccc4s3)cc2)cc1 | 2.94 (≈ 7.74 µM) | 
10 | Clc1ccc(Oc2ccc(/C=N\Nc3nc4ccccc4s3)cc2)c(Cl)c1 | 2.63 (≈ 6.35 µM) | 
11 | Cc1cc(Oc2ccc(/C=N\Nc3nc4ccccc4s3)cc2)ccc1Cl | 6.63 (≈ 16.8 µM) | 
12 | Clc1ccc2nc(N/N=C\c3ccc(Oc4ccccc4)cc3)sc2c1 | 5.5 (≈ 14.5 µM) | 
13 | Clc1ccc2nc(N/N=C\c3ccc(Oc4ccccc4Cl)cc3)sc2c1 | 2 (≈ 4.83 µM) | 
14 | Clc1ccc(Oc2ccc(/C=N\Nc3nc4ccc(Cl)cc4s3)cc2)cc1 | 2.25 (≈ 5.43 µM) | 
15 | Clc1ccc(Oc2ccc(/C=N/Nc3nc4ccc(Cl)cc4s3)cc2)c(Cl)c1 | 1.5 (≈ 3.34 µM) | 
16 | Cc1cc(Oc2ccc(/C=N\Nc3nc4ccc(Cl)cc4s3)cc2)ccc1Cl | 4.5 (≈ 10.5 µM) | 
17 | Cc1ccc2nc(N/N=C\c3ccc(Oc4ccccc4)cc3)sc2c1 | 9.13 (≈ 25.4 µM) | 

Row | SMILES | MIC [1] [µg/mL] | MIC [2] [µg/mL]
18 | Cc1ccc2nc(N/N=C\c3ccc(Oc4ccccc4Cl)cc3)sc2c1 | 4.75 (≈ 12.1 µM) | 
19 | Cc1ccc2nc(N/N=C\c3ccc(Oc4ccc(Cl)cc4)cc3)sc2c1 | 15 (≈ 38.1 µM) | 
20 | Cc1ccc2nc(N/N=C\c3ccc(Oc4ccc(Cl)cc4Cl)cc3)sc2c1 | 12.6 (≈ 29.3 µM) | 
21 | Cc1ccc2nc(N/N=C\c3ccc(Oc4ccc(Cl)c(C)c4)cc3)sc2c1 | 15 (≈ 36.8 µM) | 
22 | COc1ccc2nc(N/N=C\c3ccc(Oc4ccccc4)cc3)sc2c1 | 16.5 (≈ 43.9 µM) | 
23 | COc1ccc2nc(N/N=C\c3ccc(Oc4ccccc4Cl)cc3)sc2c1 | 19.5 (≈ 47.6 µM) | 
24 | COc1ccc2nc(N/N=C\c3ccc(Oc4ccc(Cl)cc4)cc3)sc2c1 | 8 (≈ 19.5 µM) | 
25 | COc1ccc2nc(N/N=C\c3ccc(Oc4ccc(Cl)cc4Cl)cc3)sc2c1 | 27.5 (≈ 61.9 µM) | 
26 | COc1ccc2nc(N/N=C\c3ccc(Oc4ccc(Cl)c(C)c4)cc3)sc2c1 | 27 (≈ 63.7 µM) | 
27 | O=[N+]([O-])c1ccc2nc(N/N=C\c3ccc(Oc4ccccc4)cc3)sc2c1 | 29 (≈ 74.3 µM) | 
28 | O=[N+]([O-])c1ccc2nc(N/N=C\c3ccc(Oc4ccccc4Cl)cc3)sc2c1 | 29.5 (≈ 69.4 µM) | 
29 | O=[N+]([O-])c1ccc2nc(N/N=C\c3ccc(Oc4ccc(Cl)cc4)cc3)sc2c1 | 26.5 (≈ 62.4 µM) | 
30 | O=[N+]([O-])c1ccc2nc(N/N=C\c3ccc(Oc4ccc(Cl)cc4Cl)cc3)sc2c1 | 23.5 (≈ 51.2 µM) | 
31 | Cc1cc(Oc2ccc(/C=N\Nc3nc4ccc([N+](=O)[O-])cc4s3)cc2)ccc1Cl | 21.5 (≈ 49 µM) | 
32 | NNC(=O)c1ccncc1 [ISONIAZID] | 0.4 (≈ 2.92 µM) | 
33 | Oc1cc(Cl)ccc1Oc1ccc(Cl)cc1Cl [TRICLOSAN] |  | 5 (≈ 17.3 µM)
